# Source: PubChem BioAssay
# Lmaj promast: inhibitors of Leishmania major promastigote growth; inhibition, % at 10 µM; AID 1063; 9% of 200,000 active; Leishmania major promastigotes, resazurin fluorescence viability;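 note: promastigotes grown with compound for 44 hours at 28 °C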
# ABCB1 inh: inhibitors of human ABCB1 transporter, ABCG2 counter-screen. P08183. CCRF-Adr cells, JC-1 efflux, flow cytometry. inhibition, % at 6.6 µM. 0.067% of 190,000 active. AID 1326; in the data active = inhibition above about 40%;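 note: 0% = vehicle and 100% = reference inhibitor; higher value means more JC-1 retained so stronger ABCB1 efflux block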
# GSH fluor: compound fluoresces at 488/530 nm on GSH beads | GSH beads flow cytometry, compound fluorescence 488/530 nm; stronger effect = higher value | fluorescence (KMESF) at 10 µM | 0.25% of 190,000 active; in the data active = fluorescence above about 89;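 note: glutathione beads carrying GST-tagged Bcl family fusion proteins plus one bare bead set; values are compound well signal with DMSO vehicle wells as background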
# ABCG2 block: blocks JC-1 efflux by human ABCG2 transporter; inhibition, % at 6.6 µM; 0.1% of 190,000 active; IgMXP3 cells, flow cytometry;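 active = inhibition above 80%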;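 note: 0% = DMSO and 100% = nicardipine control wells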
#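 Test system: IgMXP3 (ABCG2) plus far-red-tagged CCRF-Adr (ABCB1) cells. Reagent: JC-1 dye as substrate. Timing: 10 min exposure at 25 °C with rotation, no wash. Measured by: flow cytometric JC-1 green MFI at 530 nm. Read-out: percent efflux inhibition, scaled nicardipine 100% to DMSO 0%. Control set: nicardipine and DMSO wells.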
# Avidin bead fluor: avidin bead compound fluorescence profile | Avidin beads, compound fluorescence 488/530 nm, flow cytometry; stronger effect = higher value | fluorescence (KMESF) at 10 µM | 0.38% of 220,000 active | AID 1775; in the data active = fluorescence above about 47
# PKD1 inh: PKD1 (human) kinase inhibition. PKD1 kinase fluorescence polarization assay. 0.056% of 200,000 active. inhibition, % (concentration not given with the values). Q15139
# Target sequence (Q15139 whole entry, looked up): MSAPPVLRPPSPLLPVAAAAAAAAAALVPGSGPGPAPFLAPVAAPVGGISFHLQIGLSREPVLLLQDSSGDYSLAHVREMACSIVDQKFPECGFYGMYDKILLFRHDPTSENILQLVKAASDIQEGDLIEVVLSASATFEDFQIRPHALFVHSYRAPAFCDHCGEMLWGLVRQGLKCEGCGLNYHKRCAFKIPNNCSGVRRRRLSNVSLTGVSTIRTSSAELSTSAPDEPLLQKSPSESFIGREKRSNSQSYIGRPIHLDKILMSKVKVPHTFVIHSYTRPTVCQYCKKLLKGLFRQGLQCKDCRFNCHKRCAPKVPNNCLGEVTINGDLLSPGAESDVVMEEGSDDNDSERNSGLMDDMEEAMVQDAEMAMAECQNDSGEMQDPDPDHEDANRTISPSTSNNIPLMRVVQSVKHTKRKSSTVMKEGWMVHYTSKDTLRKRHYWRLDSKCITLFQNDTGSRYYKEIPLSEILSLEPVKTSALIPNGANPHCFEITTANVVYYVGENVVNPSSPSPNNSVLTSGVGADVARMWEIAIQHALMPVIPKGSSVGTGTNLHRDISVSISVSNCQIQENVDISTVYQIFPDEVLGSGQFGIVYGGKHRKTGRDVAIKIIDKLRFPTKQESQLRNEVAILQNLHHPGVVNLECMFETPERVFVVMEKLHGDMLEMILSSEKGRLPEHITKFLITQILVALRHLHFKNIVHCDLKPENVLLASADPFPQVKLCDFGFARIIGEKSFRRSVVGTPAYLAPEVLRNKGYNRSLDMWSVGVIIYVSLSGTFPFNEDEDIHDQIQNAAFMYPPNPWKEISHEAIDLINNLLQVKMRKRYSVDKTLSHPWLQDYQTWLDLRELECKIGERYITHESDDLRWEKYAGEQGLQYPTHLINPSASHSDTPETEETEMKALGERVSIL
# * hit, by the source's call; x = not tested or not shown. Many of the other results were omitted from the sample, so hits are more common in it than they were. Cut-off read from the data, not from the text of the source, unless noted: active = inhibition above about 50%; inactive = the rest.
SMILES,Lmaj promast,ABCB1 inh,GSH fluor,ABCG2 block,Avidin bead fluor,PKD1 inh
Cc1ccc(C)c(Nc2c([N+](=O)[O-])c(=O)oc3ccccc23)c1,x,x,x,x,4,x
Cc1cc(C)n(-c2nc(N(c3ccccc3)c3ccccc3)nc(-n3nc(C)cc3C)n2)n1,54*,12,16,16,8,4
CC(C)(C)c1ccc(-c2cn(-c3ccc(Br)cc3)c3[n+]2CCCS3)cc1,100*,0,69,1,9,5
Cc1nn(CC2CC2)c(=O)n1-c1ccc(Oc2ccccc2)cc1,-11,1,21,9,9,-2
CCOC(=O)c1c(-c2ccccc2)csc1NC(=S)NC,62*,0,2,12,14,-3
COc1ccc(CN=C2NC(=O)CC(C(=O)Nc3ccc([N+](=O)[O-])cc3C)S2)cc1 (stereo not given),86*,1,10,22,13,-6
CCN(CC)S(=O)(=O)c1ccc2[nH]cc(C(=O)NCCN3CCCCCC3)c(=O)c2c1,-3,0,4,-1,19,-5
O=S(=O)(Nc1cc2nc3ccccc3nc2n1Cc1ccccc1)c1ccc(Cl)cc1,8,0,18,-3,5,-6
CC1CCN(C(=O)c2cc3ccccc3c(=O)o2)CC1,-2,0,7,2,2,-3
CS(=O)(=O)N1CCC(C(=O)Nc2ccc(Cl)c(Cl)c2)CC1,11,0,13,1,11,-4
O=C(c1ccccc1)N(Cc1cccs1)C1CCS(=O)(=O)C1 (stereo not given),-2,1,28,3,13,-2
CCCCN(C)C1CCN(C(=S)Nc2ccc(OCC)cc2)CC1,82*,0,11,0,18,-10
C=CCn1c(=NC(=O)c2cccs2)sc2cccc(OC)c21,x,x,x,x,8,x
O=C(NNc1cccc(Cl)n1)c1cccnc1Cl,-6,0,12,-3,4,8
CC(=O)NC1(C(F)(F)F)NC(=O)N(CC(C)C)C1=O (stereo not given),-8,0,16,0,53*,-4
CCN(CC)C(=O)c1sc(N)c(C#N)c1C,-2,0,38,0,8,-1
CCCn1nnnc1NC(=O)COc1ccc(CC)cc1,40,0,5,0,13,-6
OCC1(CCc2ccccc2)CCN(Cc2cccn2-c2cccnc2)CC1,61*,0,22,0,8,3
O=C(CSCc1ccc(Cl)cc1)Nc1ccccc1C(=O)N1CCOCC1,-4,0,24,0,8,-5
CCC(C(=O)Nc1cccc(C(=O)O)c1)c1ccccc1 (stereo not given),-6,1,24,2,9,-7
Cc1ccc(NS(=O)(=O)c2ccc(NC(=O)c3cccc(NC(=O)C(C)C)c3)cc2)cc1,56*,0,16,0,6,-1
COc1ccc(C2c3c(ccc4ccccc34)Oc3ncn4nc(-c5ccco5)nc4c32)cc1 (stereo not given),31,2,16,12,20,7
Cc1ccc(S(=O)(=O)N2CN(Cc3ccco3)c3nc4ccccc4nc32)cc1,58*,2,32,-14,15,-8
CCOc1ccccc1C(=O)Nc1ccc(-n2nncc2C(C)(C)C)cc1,0,3,11,5,23,2
CCN(CCC(=O)Nc1ccc(Br)c(C)c1)Cc1ccccc1,92*,0,23,2,24,-2
Cc1cc(N2CCCC2)nc2ccc(NC(=S)NCCCOC(C)C)cc12,93*,0,14,0,8,-5
Cc1nn(CC(=O)O)c(=O)c2ccccc12,-4,0,263*,1,7,-3
Cc1ccc2c(c1)N(CC(=O)N1CCCCC1c1cccnc1)C(=O)CO2 (stereo not given),77*,0,20,-2,18,1
Cc1ccc(C)c(-c2cc(C(=O)Nc3sc(C)c(C)c3C(N)=O)c3ccccc3n2)c1,61*,1,16,1,36,8
Cc1cccc(C)c1OCc1nc2ccccc2c(=O)n1/N=C/c1c[nH]c2ccccc12,96*,2,11,0,10,-17
